From ChEMBL document CHEMBL1123476, “Synthesis of congeners and prodrugs of the benzene maleimide photoadduct mitindomide as potential antitumor agents. 2” (J Med Chem, 1986)
Values joined by “and” are separate entries in the source; they are usually repeats but may differ in a detail not shown here. Identical values can stand only once.

How the values were obtained:
[1] = Solubility was determined; INS= less than 0.1; assay type: physicochemical
[2] = tested on: P388; test: Antitumor activity in P-388 lymphocytic leukemia system at 200 mg/kg dose levels per injection.; assay type: functional, Mus musculus
Outline: (§1)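 P-388 leukemia in animals, Q01D×09 schedule: dose given daily for 9 days, in mg/kg per injection. Read-outs are survivors on day 4 (live/total animals), body-weight difference test minus control (g), and % T/C (median lifetime of treated ÷ median lifetime of controls × 100). Some compounds were tested in independent runs at different times.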

[3] = tested on: P388; test: (§2) Antitumor activity in P-388 lymphocytic leukemia system at 100 mg/kg dose levels per injection.; assay type: functional, Mus musculus; outline: as §1
[4] = tested on: P388; test: as §2; assay type: functional, Mus musculus; remark: listed apart in the source
Outline: (§3)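 P-388 leukemia in vivo, dosed Q01D×09 (one injection daily for 9 days, mg/kg per injection). Activity is %T/C, the median lifetime of treated animals divided by that of controls, ×100. Live animals on day 4 were counted against the total (survivors day 4). Repeat tests were done independently at different times.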

[5] = tested on: P388; test: (§4) Antitumor activity in P-388 lymphocytic leukemia system at 50 mg/kg dose levels per injection.; assay type: functional, Mus musculus; outline: as §1
[6] = tested on: P388; test: Compound was tested for antitumor activity in P-388 lymphocytic leukemia system at 25 mg/kg dose levels per injection; 6/6; assay type: functional, Mus musculus; outline: as §1
[7] = tested on: P388; test: Antitumor activity in P-388 lymphocytic leukemia system at 25 mg/kg dose levels per injection; assay type: functional, Mus musculus; outline: as §3
[8] = tested on: P388; test: Compound was tested for antitumor activity in P-388 lymphocytic leukemia system at 25 mg/kg dose levels per injection; assay type: functional, Mus musculus; outline: as §3
[9] = tested on: P388; test: as §4; assay type: functional, Mus musculus; outline: as §3; remark: listed apart in the source
[10] = tested on: P388; test: Compound was tested for antitumor activity in P-388 lymphocytic leukemia system. at 200 mg/kg dose levels per injection; assay type: functional, Mus musculus; outline: as §3
[11] = tested on: P388; test: Compound was tested for antitumor activity in P-388 lymphocytic leukemia system at 200 mg/kg dose levels per injection; assay type: functional, Mus musculus; outline: as §3
[12] = tested on: P388; test: Compound was tested for antitumor activity in P-388 lymphocytic leukemia system at 200 mg/kg dose levels per injection; 3/6; assay type: functional, Mus musculus; outline: as §1
[13] = tested on: P388; test: Compound was tested for antitumor activity in P-388 lymphocytic leukemia system at 200 mg/kg dose levels per injection; 5/6; assay type: functional, Mus musculus; outline: as §1
[14] = tested on: P388; test: Compound was tested for antitumor activity in P-388 lymphocytic leukemia system at 100 mg/kg dose levels per injection; 5/6; assay type: functional, Mus musculus; outline: as §1
[15] = tested on: P388; test: Compound was tested for antitumor activity in P-388 lymphocytic leukemia system at 12.5 mg/kg dose levels per injection; 6/6; assay type: functional, Mus musculus; outline: as §1
[16] = tested on: P388; test: Compound was tested for antitumor activity in P-388 lymphocytic leukemia system The difference in body weight was calculated at 12.5 mg/kg dose levels per injection; assay type: functional, Mus musculus
[17] = tested on: P388; test: Compound was tested for antitumor activity in P-388 lymphocytic leukemia system at 12.5 mg/kg dose levels per injection; assay type: functional, Mus musculus; outline: as §3
[18] = tested on: P388; test: Compound was tested for antitumor activity in P-388 lymphocytic leukemia system at 200 mg/kg dose levels per injection.; assay type: functional, organism-based; design: dose 200 mg/kg; settings: Mus musculus; outline: as §3
[19] = tested on: P388; test: Compound was tested for antitumor activity in P-388 lymphocytic leukemia system at 200 mg/kg dose levels per injection; 4/6; assay type: functional, Mus musculus; outline: as §1
[20] = tested on: P388; test: Antitumor activity in P-388 lymphocytic leukemia system at 25 mg/kg dose levels per injection.; assay type: functional, Mus musculus; outline: as §1
[21] = tested on: P388; test: Antitumor activity in P-388 lymphocytic leukemia system and the difference in body weight calculated at 100 mg/kg dose levels per injection.; assay type: functional, Mus musculus; settings: 100 mg/kg
[22] = tested on: P388; test: Antitumor activity in P-388 lymphocytic leukemia system and the difference in body weight was calculated at 200 mg/kg dose levels per injection.; assay type: functional, Mus musculus; settings: 200 mg/kg
[23] = tested on: P388; test: Antitumor activity in P-388 lymphocytic leukemia system and the difference in body weight was calculated at 25 mg/kg dose levels per injection.; assay type: functional, Mus musculus; settings: 25 mg/kg
[24] = tested on: P388; test: Antitumor activity in P-388 lymphocytic leukemia system and the difference in body weight was calculated at 50 mg/kg dose levels per injection.; assay type: functional, Mus musculus; settings: 50 mg/kg
[25] = tested on: P388; test: Compound was tested for antitumor activity in P-388 lymphocytic leukemia system at 50 mg/kg dose levels per injection; 6/6; assay type: functional, Mus musculus; outline: as §1
[26] = tested on: P388; test: Compound was tested for antitumor activity in P-388 lymphocytic leukemia system at 191.2 mg/kg dose levels per injection; 0/6; assay type: functional, Mus musculus; outline: as §1
[27] = tested on: P388; test: Compound was tested for antitumor activity in P-388 lymphocytic leukemia system at 114.7 mg/kg dose levels per injection; 2/6; assay type: functional, Mus musculus; outline: as §1
[28] = tested on: P388; test: Compound was tested for antitumor activity in P-388 lymphocytic leukemia system at 24.8 mg/kg dose levels per injection; 6/6; assay type: functional, Mus musculus; outline: as §1
[29] = tested on: P388; test: Compound was tested for antitumor activity in P-388 lymphocytic leukemia system at 68.8 mg/kg dose levels per injection; 6/6; assay type: functional, Mus musculus; outline: as §1
[30] = tested on: P388; test: Compound was tested for antitumor activity in P-388 lymphocytic leukemia system at 41.3 mg/kg dose levels per injection; 6/6; assay type: functional, Mus musculus; outline: as §1
[31] = tested on: P388; test: Compound was tested for antitumor activity in P-388 lymphocytic leukemia system. The difference in body weight was calculated at 24.8 mg/kg dose levels per injection; assay type: functional, Mus musculus
[32] = tested on: P388; test: Compound was tested for antitumor activity in P-388 lymphocytic leukemia system and the difference in body weight was calculated at 114.7 mg/kg dose levels per injection; assay type: functional, Mus musculus
[33] = tested on: P388; test: Compound was tested for antitumor activity in P-388 lymphocytic leukemia system and the difference in body weight was calculated at 41.3 mg/kg dose levels per injection; assay type: functional, Mus musculus
[34] = tested on: P388; test: Compound was tested for antitumor activity in P-388 lymphocytic leukemia system and the difference in body weight was calculated at 68.8 mg/kg dose levels per injection; assay type: functional, Mus musculus
[35] = tested on: P388; test: Compound was tested for antitumor activity in P-388 lymphocytic leukemia system at 24.8 mg/kg dose levels per injection; assay type: functional, Mus musculus; outline: as §3
[36] = tested on: P388; test: Compound was tested for antitumor activity in P-388 lymphocytic leukemia system at 41.3 mg/kg dose levels per injection; assay type: functional, Mus musculus; outline: as §3
[37] = tested on: P388; test: Compound was tested for antitumor activity in P-388 lymphocytic leukemia system at 68.8 mg/kg dose levels per injection; assay type: functional, Mus musculus; outline: as §3

CC12C=CC(C)(C3C(=O)NC(=O)C31)C1C3C(=O)NC(=O)C3C12 (stereo not drawn)
Solubility [1]: Insoluble | Survivors at day 4 [2]: 6 | Survivors at day 4 [3]: 6 | T/C [4]: 109% | Weight difference [4]: -4.8 g | Survivors at day 4 [5]: 6 | Survivors at day 4 [6]: 6 | T/C [7]: 103% | Weight difference [8]: -1.5 g | T/C [9]: 108% | Weight difference [9]: -3.7 g | T/C [10]: 97% | Weight difference [11]: -6.1 g

O=C1NC(=O)C2C3C=CC(C12)C1C2C(=O)NC(=O)C2C31 (stereo not drawn)
Solubility [1]: Insoluble | Survivors at day 4 [12]: 3 | Survivors at day 4 [13]: 5 | Survivors at day 4 [14]: 5 | Survivors at day 4 [3]: 6 | Survivors at day 4 [15]: 6 | T/C [4]: 94% | Weight difference [4]: -3.4 g | T/C ([4]; 100 mg/kg): 177% | Survivors at day 4 [5]: 6 | Survivors at day 4 [6]: 6 | Weight difference [16]: 0.2 g | T/C [17]: 119% | T/C [18]: Toxic | T/C ([7]; 25 mg/kg): 149% and 142% | T/C ([9]; 50 mg/kg): 172% and 168% | Weight difference ([9]; 50 mg/kg): -2.2 g and -2 g | Weight difference ([11]; 200 mg/kg): -7.3 g and -3.1 g

O=C1C2C3C=CC(C2C(=O)N1CN1CCOCC1)C1C2C(=O)N(CN4CCOCC4)C(=O)C2C31 (stereo not drawn)
Solubility [1]: Insoluble | Survivors at day 4 [12]: 3 | Survivors at day 4 [19]: 4 | Survivors at day 4 [3]: 6 | T/C ([4]; 100 mg/kg): 120% and 174% | Survivors at day 4 [20]: 6 | Survivors at day 4 [5]: 6 | Weight difference [21]: -4.8 g and -3.9 g | Weight difference [22]: -6.2 g and -5.9 g | Weight difference [23]: -1 g and -0.9 g | Weight difference [24]: -1.7 g and -1.5 g | T/C [18]: Toxic | T/C ([7]; 25 mg/kg): 120% and 125% | T/C ([9]; 50 mg/kg): 148% and 141% | Survivors at day 4 [25]: 6

CN1CCN(CN2C(=O)C3C4C=CC(C3C2=O)C2C3C(=O)N(CN5CCN(C)CC5)C(=O)C3C42)CC1.Cl (stereo not drawn)
Survivors at day 4 [26]: 0 | Survivors at day 4 [27]: 2 | Survivors at day 4 [28]: 6 | Survivors at day 4 [29]: 6 | Survivors at day 4 [30]: 6 | Weight difference [31]: 1.2 g | Weight difference [32]: -5.9 g | Weight difference [33]: -1.8 g | Weight difference [34]: -4.6 g | T/C [35]: 113% | T/C [36]: 130% | T/C [37]: 172%
